Values after ≈ are worked out from the molar mass of the structure shown. Active and inactive are the calls of the source. No cut-off for these calls is given here. Bridge positions count the residues as written; N and C are the ends. Peptide text beside a SMILES is read from it.
Experiments:
Escherichia coli [1] = assay: Antibacterial activity against Escherichia coli ATCC 25922 assessed as inhibition of bacterial growth at 4 mg/L; format: functional, organism-based
Rattus norvegicus [2] = assay: Decrease in TNF-alpha level in plasma of Escherichia coli serotype 0111:B4 infected Wistar rat at 1 mg/kg, iv administered immediately after LPS challenge; format: functional, organism-based; set-up: dose 1 mg/kg
In short: (§1)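 Anaesthetised male Wistar rats (15 per group) given 1.0 mg E. coli 0111:B4 LPS i.p. in 500 μl saline, treated immediately; saline controls. Tail-vein blood sampled into EDTA at 0, 2, 6, 12 and 36 h. Endotoxin by Limulus amebocyte lysate: plasma twofold diluted, heated 5 min at 75°C, read against a 0–0.5 EU/ml standard curve. TNF-α by sandwich ELISA at 450 nm, in duplicate, lower limit 0.05 ng/ml.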

Rattus norvegicus [3] = assay: Decrease in endotoxin level in plasma of Escherichia coli serotype 0111:B4 infected Wistar rat at 1 mg/kg, iv administered immediately after LPS challenge; format: functional, organism-based; set-up: dose 1 mg/kg; in short: as §1
Escherichia coli [4] = assay: Antibacterial activity against Escherichia coli ATCC 25922 by CLSI method; format: functional
In short: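 Broth MIC by CLSI (NCCLS M7-A6) dilution method, run in triplicate.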

Escherichia coli [5] = assay: Antibacterial activity against Escherichia coli ATCC 25922 by CLSI method in presence of 2 mg/L tachyplesin 3; format: functional
In short: (§2)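 Permeabilisation assay: 1 × 10^5 CFU added to twofold clarithromycin dilutions (1,000–0.5 μg/ml) in Iso-Sensitest broth, with or without peptide. Clarithromycin MIC compared with and without peptide. The lowest peptide level needed for sensitivity to 30 μg/ml clarithromycin was also determined.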

Escherichia coli [6] = assay: Antibacterial activity against Escherichia coli by CLSI method in presence of 2 mg/L tachyplesin 3; format: functional, organism-based; in short: as §2
Escherichia coli [7] = assay: Antibacterial activity against 1x10^9 CFU Escherichia coli ATCC 25922 infected Wistar rat assessed as rat mortality at 60 mg/kg, iv administered immediately after bacterial challenge measured 72 hrs postinfection (Rvb mortality = 100%); format: functional
Escherichia coli [8] = assay: Antibacterial activity against 1x10^9 CFU Escherichia coli ATCC 25922 infected Wistar rat assessed as rat bacterial count in peritoneal fluid at 50 mg/kg, iv administered immediately after bacterial challenge measured 72 hrs postinfection (Rvb= 8.86 logCFU/ml); format: functional
In short: (§3)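 Male Wistar rats (3–5 months, 300–400 g) under ketamine/xylazine anaesthesia, inoculated i.p. with 1 × 10^9 CFU log-phase E. coli ATCC 25922 in 1 ml saline. Drug given immediately after challenge; saline controls; 15 rats per group. Survivors killed at end of 72 h. Peritoneal lavage with 10 ml saline, plated on blood agar at 35°C for 48 h, aerobic and anaerobic. Detection limit ≤2 log10 CFU/ml. Mean ± SD.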

Rattus norvegicus [9] = assay: Toxicity in Wistar rat assessed as effect on physiological parameters at 1 mg/kg, iv; format: organism-based; set-up: dose 1 mg/kg, route intravenous; conditions: in vivo
In short: (§4)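 Rats receiving the peptide were watched for local inflammation, anorexia, weight loss, diarrhoea, fever and behavioural change. A separate uninfected group given 1 mg/kg peptide was monitored for temperature, pulse, blood pressure, respiration and oxygenation.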

Escherichia coli [10] = assay: Antibacterial activity against Escherichia coli clinical isolates by CLSI method in presence of 2 mg/L tachyplesin 3; format: functional; in short: as §2
Escherichia coli [11] = assay: Antibacterial activity against Escherichia coli ATCC 25922 by CLSI method in presence of clarithromycin; format: functional
Escherichia coli [12] = assay: Antibacterial activity against Escherichia coli ATCC 25922 assessed as bacterial count after 24 hrs; format: functional
Escherichia coli [13] = assay: Antibacterial activity against 1x10^9 CFU Escherichia coli ATCC 25922 infected Wistar rat assessed as rat mortality at 1 mg/kg, iv administered immediately after bacterial challenge measured 72 hrs postinfection (Rvb mortality = 100%); format: functional
Escherichia coli [14] = assay: Antibacterial activity against 1x10^9 CFU Escherichia coli ATCC 25922 infected Wistar rat assessed as rat bacterial count in peritoneal fluid at 1 mg/kg, iv administered immediately after bacterial challenge measured 72 hrs postinfection (Rvb= 8.86 logCFU/ml); format: functional; in short: as §3
Rattus norvegicus [15] = assay: Toxicity in Wistar rat assessed as occurrence of adverse events at 1 mg/kg, iv; format: organism-based; set-up: dose 1 mg/kg, route intravenous; conditions: in vivo; in short: as §4
Escherichia coli [16] = assay: Antibacterial activity against Escherichia coli ATCC 25922 by CLSI method in presence of tachyplesin 3; format: functional

CC[C@H](C)[C@H](NC(=O)CNC(=O)[C@H](CCCNC(=N)N)NC(=O)[C@H](Cc1ccc(O)cc1)NC(=O)[C@H](CS)NC(=O)[C@@H](NC(=O)[C@H](CCCNC(=N)N)NC(=O)[C@H](Cc1ccccc1)NC(=O)[C@H](CS)NC(=O)[C@H](Cc1c[nH]c2ccccc12)NC(=O)[C@@H](N)CCCCN)C(C)C)C(=O)N[C@@H](CS)C(=O)N[C@@H](Cc1ccc(O)cc1)C(=O)N[C@@H](CCCNC(=N)N)C(=O)N[C@@H](CCCCN)C(=O)N[C@@H](CS)C(=O)N[C@@H](CCCNC(=N)N)C(N)=O (H-KWCFRVCYRGICYRKCR-NH2)
inhibition (Escherichia coli [1]): Active
Activity (Rattus norvegicus [2]): Active
Activity (Rattus norvegicus [3]): Active

CC[C@H]1OC(=O)[C@H](C)[C@@H](O[C@H]2C[C@@](C)(OC)[C@@H](O)[C@H](C)O2)[C@H](C)[C@@H](O[C@@H]2O[C@H](C)C[C@H](N(C)C)[C@H]2O)[C@](C)(OC)C[C@@H](C)C(=O)[C@H](C)[C@@H](O)[C@]1(C)O [CLARITHROMYCIN]
MIC (Escherichia coli [4]): 128 µg/mL (≈ 171 µM)
MIC (Escherichia coli [5]): 32 µg/mL
inhibition (Escherichia coli [6]): Active
Activity (Escherichia coli [7]): 66.6%
log10CFU/ml (Escherichia coli [8]): 6.68
Activity (Rattus norvegicus [9]): Non-toxic
MIC (Escherichia coli [10]): 32 µg/mL

CC[C@H](C)[C@@H]1NC(=O)CNC(=O)[C@H](CCCNC(=N)N)NC(=O)[C@H](Cc2ccc(O)cc2)NC(=O)[C@@H]2CSSC[C@H](NC1=O)C(=O)N[C@@H](Cc1ccc(O)cc1)C(=O)N[C@@H](CCCNC(=N)N)C(=O)N[C@@H](CCCCN)C(=O)N[C@H](C(=O)N[C@@H](CCCNC(=N)N)C(N)=O)CSSC[C@H](NC(=O)[C@H](Cc1c[nH]c3ccccc13)NC(=O)[C@@H](N)CCCCN)C(=O)N[C@@H](Cc1ccccc1)C(=O)N[C@@H](CCCNC(=N)N)C(=O)N[C@@H](C(C)C)C(=O)N2 [TACHYPLESIN III] (H-KWCFRVCYRGICYRKCR-NH2; disulfide 3-16, 7-12)
fractional inhibitory concentration index (FICI) (Escherichia coli [11]): 0.385
CFU (Escherichia coli [12]): 5.65 ×10⁶ /ml
Activity (Escherichia coli [13]): 33.3%
log10CFU/ml (Escherichia coli [14]): 4.46
Activity (Rattus norvegicus [15]): Non-toxic
fractional inhibitory concentration index (FICI) (Escherichia coli [16]): 0.385

From ChEMBL document CHEMBL1649113, “Efficacy of the combination of tachyplesin III and clarithromycin in rat models of Escherichia coli sepsis” (Antimicrob Agents Chemother, 2008)
